Active and inactive are the calls of the source. The rule behind the calls is not given here.
How the values were obtained:
[1] = Kinetic solubility of the compound in normal saline at pH 7.4; type: physicochemical; conditions: buffer
[2] = molecular target: T1, Tyrosine-protein kinase Mer (Homo sapiens) (UniProt Q12866); conditions: A549, 50 to 300 nM
T1 sequence (whole entry): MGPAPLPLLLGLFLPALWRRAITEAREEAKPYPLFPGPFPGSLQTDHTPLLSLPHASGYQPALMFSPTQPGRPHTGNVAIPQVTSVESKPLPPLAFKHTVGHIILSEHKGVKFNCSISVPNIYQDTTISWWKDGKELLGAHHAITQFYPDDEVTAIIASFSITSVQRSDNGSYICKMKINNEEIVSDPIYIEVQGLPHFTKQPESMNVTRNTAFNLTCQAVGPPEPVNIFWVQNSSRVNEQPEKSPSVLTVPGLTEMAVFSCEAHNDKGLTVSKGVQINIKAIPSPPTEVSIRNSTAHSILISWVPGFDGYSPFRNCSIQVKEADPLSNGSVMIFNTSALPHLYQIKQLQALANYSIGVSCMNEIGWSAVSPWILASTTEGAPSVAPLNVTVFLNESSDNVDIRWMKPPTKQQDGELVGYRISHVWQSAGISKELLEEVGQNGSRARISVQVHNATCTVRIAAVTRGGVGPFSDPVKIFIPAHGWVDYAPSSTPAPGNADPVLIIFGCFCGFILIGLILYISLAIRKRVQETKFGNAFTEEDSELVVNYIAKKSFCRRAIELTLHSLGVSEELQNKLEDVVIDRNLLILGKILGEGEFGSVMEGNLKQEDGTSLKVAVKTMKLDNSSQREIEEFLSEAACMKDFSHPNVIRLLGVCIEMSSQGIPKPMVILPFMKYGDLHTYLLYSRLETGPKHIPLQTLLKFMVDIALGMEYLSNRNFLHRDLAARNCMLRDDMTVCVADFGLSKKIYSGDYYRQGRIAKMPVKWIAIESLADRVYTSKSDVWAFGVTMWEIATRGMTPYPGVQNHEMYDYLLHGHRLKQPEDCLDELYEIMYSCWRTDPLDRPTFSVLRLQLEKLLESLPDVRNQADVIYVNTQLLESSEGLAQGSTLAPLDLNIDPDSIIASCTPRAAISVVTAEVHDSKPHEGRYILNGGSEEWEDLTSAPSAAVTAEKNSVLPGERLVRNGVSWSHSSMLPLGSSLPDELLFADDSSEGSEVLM

[3] = molecular target: Receptor-type tyrosine-protein kinase FLT3 (Homo sapiens) (UniProt P36888); conditions: MOLM-14, 10 to 50 nM
Mus musculus [4] = assay: Oral bioavailability in Swiss albino mouse at 3 mg/kg; type: ADME, organism-based; conditions: in vivo
Summary of the method: (§1)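 Mouse PK after single intravenous or oral dose; n = 3 mice per time point. Parameters reported: T1/2, Cmax, AUClast, Vss and CL for iv; Tmax, Cmax, AUClast and %F for po. One iv formulation given is 7.5% v/v N-methyl pyrrolidone with 20% cremophor EL in water.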

[5] = Cmax in Swiss albino mouse at 3 mg/kg, po; type: ADME, organism-based; set-up: dose 3 mg/kg, route oral; conditions: in vivo; summary of the method: as §1
[6] = AUClast in Swiss albino mouse at 3 mg/kg, po; type: ADME, organism-based; set-up: time 0 - last, dose 3 mg/kg, route oral; conditions: plasma; summary of the method: as §1
[7] = Volume of distribution at steady state in Swiss albino mouse at 3 mg/kg, iv; type: ADME, organism-based; set-up: dose 3 mg/kg, route intravenous; conditions: in vivo, read-out: Vdss; summary of the method: as §1
[8] = Half life in Swiss albino mouse at 3 mg/kg, iv; type: ADME, organism-based; set-up: dose 3 mg/kg, route intravenous; conditions: in vivo; summary of the method: as §1
[9] = Cmax in Swiss albino mouse at 3 mg/kg, iv; type: ADME, organism-based; set-up: dose 3 mg/kg, route intravenous; conditions: in vivo; summary of the method: as §1
[10] = AUClast in Swiss albino mouse at 3 mg/kg, iv; type: ADME, organism-based; set-up: time 0 - last, dose 3 mg/kg, route intravenous; conditions: plasma; summary of the method: as §1
[11] = Clearance in Swiss albino mouse at 3 mg/kg, iv; type: ADME, organism-based; set-up: dose 3 mg/kg, route intravenous; conditions: in vivo; summary of the method: as §1
[12] = Tmax in Swiss albino mouse at 3 mg/kg, po; type: ADME, organism-based; set-up: dose 3 mg/kg, route oral; conditions: in vivo; summary of the method: as §1
[13] = Volume of distribution at steady state in Swiss albino mouse at 1 mg/kg, iv; type: ADME, organism-based; set-up: dose 1 mg/kg, route intravenous; conditions: in vivo, read-out: Vdss; summary of the method: as §1
[14] = AUClast in Swiss albino mouse at 1 mg/kg, iv; type: ADME, organism-based; set-up: dose 1 mg/kg, route intravenous, time 0 - last; conditions: plasma; summary of the method: as §1
[15] = AUClast in Swiss albino mouse at 10 mg/kg, po; type: ADME, organism-based; set-up: time 0 - last, dose 10 mg/kg, route oral; conditions: plasma; summary of the method: as §1
Mus musculus [16] = assay: Oral bioavailability in Swiss albino mouse at 10 mg/kg; type: ADME, organism-based; conditions: in vivo; summary of the method: as §1
[17] = Cmax in Swiss albino mouse at 10 mg/kg, po; type: ADME, organism-based; set-up: dose 10 mg/kg, route oral; conditions: in vivo; summary of the method: as §1
[18] = Tmax in Swiss albino mouse at 10 mg/kg, po; type: ADME, organism-based; set-up: dose 10 mg/kg, route oral; conditions: in vivo; summary of the method: as §1
[19] = Half life in Swiss albino mouse at 1 mg/kg, iv; type: ADME, organism-based; set-up: dose 1 mg/kg, route intravenous; conditions: in vivo; summary of the method: as §1
[20] = Cmax in Swiss albino mouse at 1 mg/kg, iv; type: ADME, organism-based; set-up: dose 1 mg/kg, route intravenous; conditions: in vivo; summary of the method: as §1
[21] = Clearance in Swiss albino mouse at 1 mg/kg, iv; type: ADME, organism-based; set-up: dose 1 mg/kg, route intravenous; conditions: in vivo; summary of the method: as §1
[22] = molecular target: T2, NUAK family SNF1-like kinase 1 (Homo sapiens, UniProt O60285); assay: Inhibition of Nuak1 (unknown origin) by Off-chip Mobility Shift Assay
T2 sequence (O60285 whole entry): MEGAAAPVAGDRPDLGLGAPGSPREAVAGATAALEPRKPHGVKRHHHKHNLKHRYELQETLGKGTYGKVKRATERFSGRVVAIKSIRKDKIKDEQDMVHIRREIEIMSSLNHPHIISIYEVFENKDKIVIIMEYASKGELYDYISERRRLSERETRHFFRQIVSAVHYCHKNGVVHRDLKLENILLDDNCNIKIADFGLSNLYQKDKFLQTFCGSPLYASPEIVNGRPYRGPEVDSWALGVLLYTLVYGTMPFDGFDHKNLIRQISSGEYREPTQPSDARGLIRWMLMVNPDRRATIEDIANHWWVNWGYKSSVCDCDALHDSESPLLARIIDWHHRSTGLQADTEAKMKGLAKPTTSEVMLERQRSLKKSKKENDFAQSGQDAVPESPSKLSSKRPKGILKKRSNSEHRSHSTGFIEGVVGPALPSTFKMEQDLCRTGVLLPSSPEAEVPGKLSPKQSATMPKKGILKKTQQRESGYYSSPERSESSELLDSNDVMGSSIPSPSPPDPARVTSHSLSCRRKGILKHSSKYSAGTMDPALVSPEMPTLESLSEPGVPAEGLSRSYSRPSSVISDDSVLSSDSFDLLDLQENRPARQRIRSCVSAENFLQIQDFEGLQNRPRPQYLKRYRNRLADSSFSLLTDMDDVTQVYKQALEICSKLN
Summary of the method: (§2)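 Kinase panel run in duplicate using a microcapillary electrophoresis (mobility shift) assay. Screening concentration was 100 nM. IC50 values were then determined at each kinase's ATP Km.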

[23] = molecular target: NT-3 growth factor receptor (Homo sapiens, UniProt Q16288); assay: Inhibition of TRKC (unknown origin) by Off-chip Mobility Shift Assay; summary of the method: as §2
[24] = Plasma protein binding in human 697 cells xenografted NOD.Cg-Prkdcscid Il2rgtm1Wjl/SzJ mouse at 3 mg/kg, po administered as single dose measured after 30 mins post dose; type: ADME, organism-based; set-up: dose 3 mg/kg, route oral; conditions: read-out: PPB (converted)
Summary of the method: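 Plasma protein binding was measured in mice, n = 3.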

Plasma = assay: Fraction unbound in plasma of human 697 cells xenografted NOD.Cg-Prkdcscid Il2rgtm1Wjl/SzJ mouse at 3 mg/kg, po administered as single dose measured after 30 mins post dose; type: ADME, organism-based; set-up: dose 3 mg/kg, route oral; conditions: in vivo, 0.5 h
[25] = molecular target: Mast/stem cell growth factor receptor Kit (Homo sapiens, UniProt P10721); assay: Inhibition of Kit (unknown origin) by Off-chip Mobility Shift Assay; summary of the method: as §2
697 = assay: Inhibition of Mer phosphorylation in human 697 cells xenografted in NOD.Cg-Prkdcscid Il2rgtm1Wjl/SzJ mouse at 3 mg/kg, po administered as single dose measured after 30 mins post dose by densitometry relative to control; type: functional; conditions: Mus musculus, 697, 0.5 h
Summary of the method: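 NSG mice received 2 × 10^6 697 B-ALL cells by tail-vein injection, with 14 days for engraftment. A single 3 mg/kg dose or saline vehicle (10 mL/kg) was given by oral gavage, and femurs were taken 30 min later. Marrow cells were held 10 min at room temperature in RPMI with 20% FBS and 240 μM pervanadate. Mer was then immunoprecipitated and p-Mer/total Mer quantified by Western densitometry; n = 6.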

[26] = molecular target: STE20-like serine/threonine-protein kinase (Homo sapiens, UniProt Q9H2G2); assay: Inhibition of SLK (unknown origin) by Off-chip Mobility Shift Assay; summary of the method: as §2
[27] = Plasma concentration in human 697 cells xenografted NOD.Cg-Prkdcscid Il2rgtm1Wjl/SzJ mouse at 3 mg/kg, po administered as single dose measured after 30 mins post dose; type: ADME, organism-based; set-up: dose 3 mg/kg, route oral
[28] = molecular target: Hepatocyte growth factor receptor (Homo sapiens, UniProt P08581); assay: Inhibition of Met (unknown origin) by Off-chip Mobility Shift Assay; summary of the method: as §2

Chain of STE20-like serine/threonine-protein kinase (Q9H2G2 whole entry): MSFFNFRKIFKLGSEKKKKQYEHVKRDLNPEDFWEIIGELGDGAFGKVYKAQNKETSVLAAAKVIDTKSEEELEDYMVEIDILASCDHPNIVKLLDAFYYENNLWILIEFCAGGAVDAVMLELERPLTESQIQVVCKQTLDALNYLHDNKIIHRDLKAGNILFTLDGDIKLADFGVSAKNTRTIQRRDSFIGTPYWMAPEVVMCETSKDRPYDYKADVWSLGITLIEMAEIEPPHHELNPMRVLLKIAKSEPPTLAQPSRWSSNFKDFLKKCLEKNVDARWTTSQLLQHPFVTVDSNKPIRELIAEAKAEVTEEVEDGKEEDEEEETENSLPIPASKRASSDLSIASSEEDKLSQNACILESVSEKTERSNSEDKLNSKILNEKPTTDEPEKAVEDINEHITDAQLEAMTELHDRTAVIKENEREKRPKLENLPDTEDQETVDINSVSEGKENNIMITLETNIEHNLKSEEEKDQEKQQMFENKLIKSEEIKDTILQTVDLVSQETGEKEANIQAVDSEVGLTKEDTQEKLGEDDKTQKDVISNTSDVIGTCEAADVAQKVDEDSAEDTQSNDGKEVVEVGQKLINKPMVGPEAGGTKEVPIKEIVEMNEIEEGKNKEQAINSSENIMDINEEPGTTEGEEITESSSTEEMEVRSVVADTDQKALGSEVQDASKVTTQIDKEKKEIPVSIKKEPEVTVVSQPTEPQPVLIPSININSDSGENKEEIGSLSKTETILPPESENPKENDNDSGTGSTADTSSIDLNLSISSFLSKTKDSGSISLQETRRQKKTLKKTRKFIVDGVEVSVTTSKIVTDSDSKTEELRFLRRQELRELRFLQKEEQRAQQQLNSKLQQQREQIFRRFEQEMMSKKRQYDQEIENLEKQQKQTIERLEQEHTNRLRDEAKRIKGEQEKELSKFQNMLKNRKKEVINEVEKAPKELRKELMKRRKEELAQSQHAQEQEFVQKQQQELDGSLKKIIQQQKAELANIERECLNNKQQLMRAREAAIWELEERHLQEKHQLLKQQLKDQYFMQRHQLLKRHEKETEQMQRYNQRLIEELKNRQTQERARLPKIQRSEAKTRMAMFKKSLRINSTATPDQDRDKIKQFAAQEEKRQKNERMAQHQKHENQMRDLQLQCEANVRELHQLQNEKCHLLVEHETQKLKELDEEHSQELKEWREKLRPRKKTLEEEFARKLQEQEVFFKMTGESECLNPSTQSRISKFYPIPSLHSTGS
Chain of Receptor-type tyrosine-protein kinase FLT3 (Homo sapiens) (P36888 whole entry): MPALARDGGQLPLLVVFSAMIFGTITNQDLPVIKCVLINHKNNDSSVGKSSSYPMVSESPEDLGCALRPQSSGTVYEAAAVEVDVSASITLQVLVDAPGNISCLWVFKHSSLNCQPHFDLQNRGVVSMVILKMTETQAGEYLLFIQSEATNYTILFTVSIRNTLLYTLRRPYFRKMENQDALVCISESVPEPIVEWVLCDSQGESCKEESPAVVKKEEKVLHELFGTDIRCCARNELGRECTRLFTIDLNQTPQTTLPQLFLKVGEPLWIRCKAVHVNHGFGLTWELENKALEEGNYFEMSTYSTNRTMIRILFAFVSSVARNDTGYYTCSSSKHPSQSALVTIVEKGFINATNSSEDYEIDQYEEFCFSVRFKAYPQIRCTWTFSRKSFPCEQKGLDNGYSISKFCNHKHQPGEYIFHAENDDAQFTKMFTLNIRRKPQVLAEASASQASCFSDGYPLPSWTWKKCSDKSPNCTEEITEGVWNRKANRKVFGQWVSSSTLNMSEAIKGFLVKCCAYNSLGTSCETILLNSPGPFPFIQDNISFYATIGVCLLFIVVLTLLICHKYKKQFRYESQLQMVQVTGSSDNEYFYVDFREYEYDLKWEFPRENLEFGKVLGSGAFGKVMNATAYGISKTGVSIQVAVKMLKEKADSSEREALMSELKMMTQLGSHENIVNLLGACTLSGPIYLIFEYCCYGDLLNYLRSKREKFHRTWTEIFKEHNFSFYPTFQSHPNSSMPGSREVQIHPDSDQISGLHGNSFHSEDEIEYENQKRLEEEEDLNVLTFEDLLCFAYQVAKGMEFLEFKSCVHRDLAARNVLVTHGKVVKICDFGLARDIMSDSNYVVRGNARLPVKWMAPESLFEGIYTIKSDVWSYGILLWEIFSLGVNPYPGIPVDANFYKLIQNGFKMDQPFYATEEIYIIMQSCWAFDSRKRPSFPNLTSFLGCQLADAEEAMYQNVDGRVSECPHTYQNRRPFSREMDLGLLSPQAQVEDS
Chain of Mast/stem cell growth factor receptor Kit (P10721 whole entry): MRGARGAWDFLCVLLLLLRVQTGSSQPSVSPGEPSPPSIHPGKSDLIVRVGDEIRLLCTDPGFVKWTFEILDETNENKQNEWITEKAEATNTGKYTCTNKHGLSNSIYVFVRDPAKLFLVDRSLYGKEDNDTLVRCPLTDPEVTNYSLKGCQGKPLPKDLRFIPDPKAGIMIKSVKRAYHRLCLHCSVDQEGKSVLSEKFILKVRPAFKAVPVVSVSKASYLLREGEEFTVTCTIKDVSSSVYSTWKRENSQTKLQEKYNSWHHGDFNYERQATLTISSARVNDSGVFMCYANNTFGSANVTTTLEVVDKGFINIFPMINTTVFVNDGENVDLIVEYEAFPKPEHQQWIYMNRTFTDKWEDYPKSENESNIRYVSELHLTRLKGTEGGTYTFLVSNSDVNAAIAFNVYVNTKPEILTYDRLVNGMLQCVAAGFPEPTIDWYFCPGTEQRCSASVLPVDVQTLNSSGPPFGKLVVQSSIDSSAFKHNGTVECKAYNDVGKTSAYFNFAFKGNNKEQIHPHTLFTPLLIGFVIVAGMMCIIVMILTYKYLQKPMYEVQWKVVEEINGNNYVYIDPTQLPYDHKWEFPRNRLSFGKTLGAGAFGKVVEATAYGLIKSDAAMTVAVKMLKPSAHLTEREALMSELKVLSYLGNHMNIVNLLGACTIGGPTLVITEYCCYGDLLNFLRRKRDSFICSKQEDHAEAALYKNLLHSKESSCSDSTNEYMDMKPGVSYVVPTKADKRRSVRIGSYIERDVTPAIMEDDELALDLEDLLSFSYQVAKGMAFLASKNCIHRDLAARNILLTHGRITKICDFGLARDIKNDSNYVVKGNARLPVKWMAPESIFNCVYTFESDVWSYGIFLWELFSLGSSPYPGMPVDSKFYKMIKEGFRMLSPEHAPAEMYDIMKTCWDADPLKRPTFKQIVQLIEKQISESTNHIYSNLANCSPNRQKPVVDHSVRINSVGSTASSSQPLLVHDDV
Chain of NT-3 growth factor receptor (Q16288 whole entry): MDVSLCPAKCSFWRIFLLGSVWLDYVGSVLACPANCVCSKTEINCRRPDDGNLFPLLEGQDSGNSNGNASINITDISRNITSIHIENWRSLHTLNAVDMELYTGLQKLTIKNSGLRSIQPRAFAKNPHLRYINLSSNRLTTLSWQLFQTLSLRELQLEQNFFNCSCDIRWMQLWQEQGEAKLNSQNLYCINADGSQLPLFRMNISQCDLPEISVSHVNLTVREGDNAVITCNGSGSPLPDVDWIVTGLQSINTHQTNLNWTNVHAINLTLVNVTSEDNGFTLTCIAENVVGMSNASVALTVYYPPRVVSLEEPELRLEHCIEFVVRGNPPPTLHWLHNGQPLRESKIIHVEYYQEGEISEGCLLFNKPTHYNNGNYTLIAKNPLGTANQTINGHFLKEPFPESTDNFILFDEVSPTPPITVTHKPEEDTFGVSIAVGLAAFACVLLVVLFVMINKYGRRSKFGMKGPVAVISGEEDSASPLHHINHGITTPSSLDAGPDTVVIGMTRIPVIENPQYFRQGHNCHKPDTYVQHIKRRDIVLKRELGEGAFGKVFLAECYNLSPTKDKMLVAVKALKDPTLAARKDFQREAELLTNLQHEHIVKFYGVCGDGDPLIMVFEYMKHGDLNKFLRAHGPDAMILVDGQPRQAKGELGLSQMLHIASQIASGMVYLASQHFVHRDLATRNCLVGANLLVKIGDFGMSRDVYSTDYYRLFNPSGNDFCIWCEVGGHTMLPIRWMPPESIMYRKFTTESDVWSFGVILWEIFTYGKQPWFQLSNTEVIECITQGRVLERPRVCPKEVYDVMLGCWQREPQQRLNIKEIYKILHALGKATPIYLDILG

## CCCCNc1ncc2c(-c3ccc(CN4CCN(C)CC4)cc3)cn([C@H]3CC[C@H](O)CC3)c2n1.Cl
[1]
  Kinetic_solubility: 38 µg/mL

## CCCCNc1ncc2c(-c3ccc(CN4CCN(C)CC4)cc3)cn([C@H]3CC[C@H](O)CC3)c2n1 [listing 1 of 2 here]
[2]
  inhibition: Active
[3]
  inhibition: Active

## CN1CCN(Cc2ccc(-c3cn([C@H]4CC[C@H](O)CC4)c4nc(NCCC5CC5)ncc34)cc2)CC1
Mus musculus [4]
  F: 78%
[5]
  Cmax: 1300 nM
[6]
  AUC(0-t): 9 µM·h
[7]
  Vd: 2 L/kg
[8]
  half-life: 264 min
[9]
  Cmax: 6500 nM
[10]
  AUC(0-t): 12 µM·h
[11]
  clearance: 7.2 mL/min/kg
[12]
  Tmax: 60 min

## CN1CCN(S(=O)(=O)c2ccc(-c3cn([C@H]4CC[C@H](O)CC4)c4nc(NCCC5CC5)ncc34)c(F)c2)CC1
Mus musculus [4]
  F: 67%
[5]
  Cmax: 420 nM
[6]
  AUC(0-t): 0.69 µM·h
[7]
  Vd: 5.3 L/kg
[8]
  half-life: 72 min
[9]
  Cmax: 1200 nM
[10]
  AUC(0-t): 1 µM·h
[11]
  clearance: 76 mL/min/kg
[12]
  Tmax: 15 min

## CCCCNc1ncc2c(-c3ccc(S(=O)(=O)N4CCOCC4)cc3)cn([C@H]3CC[C@H](O)CC3)c2n1
Mus musculus [4]
  F: 8.4%
[5]
  Cmax: 160 nM
[6]
  AUC(0-t): 0.12 µM·h
[7]
  Vd: 0.78 L/kg
[8]
  half-life: 13.8 min
[9]
  Cmax: 7900 nM
[10]
  AUC(0-t): 1.4 µM·h
[11]
  clearance: 70 mL/min/kg
[12]
  Tmax: 15 min

## CCCCNc1ncc2c(-c3ccc(S(=O)(=O)N4CCN(C)CC4)c(F)c3)cn([C@H]3CC[C@H](O)CC3)c2n1
[13]
  Vd: 5.5 L/kg
[14]
  AUC(0-t): 0.27 µM·h
[15]
  AUC(0-t): 0.66 µM·h
Mus musculus [16]
  F: 25%
[17]
  Cmax: 390 nM
[18]
  Tmax: 15 min
[19]
  half-life: 48 min
[20]
  Cmax: 400 nM
[21]
  clearance: 103 mL/min/kg

## CCCCNc1ncc2c(-c3ccc(CN4CCN(C)CC4)cc3)cn([C@H]3CC[C@H](O)CC3)c2n1 [listing 2 of 2 here]
[22]
  IC50: 7.97 nM
Mus musculus [4]
  F: 100%
[5]
  Cmax: 1600 nM
[6]
  AUC(0-t): 9.2 µM·h
[7]
  Vd: 2.3 L/kg
[8]
  half-life: 228 min
[9]
  Cmax: 4100 nM
[23]
  IC50: 4.38 nM
[10]
  AUC(0-t): 9.2 µM·h
[24]
  fraction unbound at 0.5 h: 0.014
Plasma
  Cp(f): 22 nM
[11]
  clearance: 9.2 mL/min/kg
[25]
  IC50: 8.18 nM
697
  inhibition in vivo at 3 mg/kg: > 90%
[12]
  Tmax: 30 min
[26]
  IC50: 6.14 nM
[27]
  concentration at 0.5 h: 1600 nM
[28]
  IC50: 364 nM

## CCCCNc1ncc2c(-c3ccc(S(=O)(=O)N4CCOCC4)cc3)nn([C@H]3CC[C@H](O)CC3)c2n1
Mus musculus [4]
  F: 0.3%
[5]
  Cmax: 13 nM
[6]
  AUC(0-t): 0.01 µM·h
[7]
  Vd: 0.43 L/kg
[8]
  half-life: 138 min
[9]
  Cmax: 16000 nM
[10]
  AUC(0-t): 3.3 µM·h
[11]
  clearance: 30 mL/min/kg
[12]
  Tmax: 30 min

— ChEMBL document CHEMBL3351548, “UNC2025, a potent and orally bioavailable MER/FLT3 dual inhibitor” (J Med Chem, 2014)
